In ChEMBL document CHEMBL1127574, “Design and synthesis of ellipticinium salts and 1,2-dihydroellipticines with high selectivities against human CNS cancers in vitro” (1994):

What was measured:
Type in all cases: functional
HOP-92 = test: Tested in vitro for cytotoxicity in HOP-92 cell line of Non-Small Cell Lung Cancer; details: Homo sapiens, read-out: Log TGI (converted)
In short: (§1)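 Compounds dissolved in DMSO, then diluted 500-fold into aqueous medium. The resulting aqueous solutions or suspensions were added to the cultured human tumour cell lines, and the cells were exposed for 48 h. Growth was read colorimetrically in one of two ways: a metabolic assay in which viable cells reduce a tetrazolium salt to a formazan dye, or a protein stain for total cellular protein.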

SW-620 = test: Tested in vitro for cytotoxicity in SW-620 cell line of Colon Cancer; details: Homo sapiens, read-out: Log TGI (converted)
In short: (§2)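 Compounds dissolved in DMSO and diluted 500-fold into aqueous medium; aliquots of the resulting solutions or suspensions added to cultured human tumor cells for 48 h. Growth read colorimetrically, either by tetrazolium reduction to formazan by viable cells or by protein staining of total cellular protein.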

NCI-H522 = test: Tested in vitro for cytotoxicity in NCI-H522 cell line of Non-Small Cell Lung Cancer; details: Homo sapiens, read-out: Log TGI (converted); in short: as §1
DMS-273 = test: Tested in vitro for cytotoxicity in DMS273 cell line of Small Cell Lung Cancer; details: Homo sapiens, read-out: Log TGI (converted); in short: as §1
OVCAR-8 = test: Tested in vitro for cytotoxicity in OVCAR-8 cell line of Ovarian Cancer; details: Homo sapiens, read-out: Log TGI (converted); in short: as §1
HL-60 = test: Tested in vitro for cytotoxicity in HL-60(TB) cell line of Leukemia; details: Homo sapiens, read-out: Log TGI (converted)
In short: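 Compounds were dissolved in DMSO and diluted 500-fold in aqueous medium. Aliquots of the resulting solution or suspension were added to the cultured cells for 48 h. Growth was read colorimetrically, either by tetrazolium reduction to formazan in viable cells or by a total-protein stain.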

CCRF-CEM = test: Tested in vitro for cytotoxicity in CCRF-CEM cell lines; details: Homo sapiens; in short: as §1
SF-268 [1] = test: Tested in vitro for cytotoxicity in SF-268 cell lines; details: Homo sapiens; in short: as §1
U-251 = test: Tested in vitro for cytotoxicity in U251 cell line of CNS Cancer; details: Homo sapiens, read-out: Log TGI (converted); in short: as §2
SN12C = test: Tested in vitro for cytotoxicity in SN12C cell line of Renal cancer; details: Homo sapiens, read-out: Log TGI (converted); in short: as §2
OVCAR-5 = test: Tested in vitro for cytotoxicity in OVCAR-5 cell line of Ovarian Cancer; details: Homo sapiens, read-out: Log TGI (converted); in short: as §1
SR = test: Tested in vitro for cytotoxicity in SR cell line of Leukemia; details: Homo sapiens, read-out: Log TGI (converted); in short: as §2
SNB-78 = test: Tested in vitro for cytotoxicity in SNB-78 cell line of CNS Cancer; details: Homo sapiens, read-out: Log TGI (converted); in short: as §2
SF-268 [2] = test: Tested in vitro for cytotoxicity in SF-268 cell line of CNS cancer; details: Homo sapiens, read-out: Log TGI (converted); in short: as §1
SK-MEL-28 = test: Tested in vitro for cytotoxicity in SK-MEL-28 cell line of Melanoma; details: Homo sapiens, read-out: Log TGI (converted); in short: as §1
Malme-3M [3] = test: Tested in vitro for cytotoxicity in MALME-3M cell line of Melanoma; details: Homo sapiens, read-out: Log TGI (converted); in short: as §1
IGROV-1 = test: Tested in vitro for cytotoxicity in IGROV1 cell lines; details: Homo sapiens; in short: as §1
NCI-H322M = test: Tested in vitro for cytotoxicity in NCI-H322M cell line of Non-Small Cell Lung Cancer; details: Homo sapiens, read-out: Log TGI (converted); in short: as §1
TK-10 = test: Tested in vitro for cytotoxicity in TK-10 cell line of Renal cancer; details: Homo sapiens, read-out: Log TGI (converted); in short: as §2
RXF 393 = test: Tested in vitro for cytotoxicity in RXF-393 cell line of Renal cancer; details: Homo sapiens, read-out: Log TGI (converted); in short: as §1
SNB-75 = test: Tested in vitro for cytotoxicity in SNB-75 cell line of CNS Cancer; details: Homo sapiens, read-out: Log TGI (converted); in short: as §2
NCI-H460 = test: Tested in vitro for cytotoxicity in NCI-H460 cell line of Non-Small Cell Lung Cancer; details: Homo sapiens, read-out: Log TGI (converted); in short: as §1
NCI-H226 = test: Tested in vitro for cytotoxicity in NCI-H226 cell line of Non-Small Cell Lung Cancer; details: Homo sapiens, read-out: Log TGI (converted); in short: as §1
LOX IMVI = test: Tested in vitro for cytotoxicity in LOX IMVI cell line of Melanoma; details: Homo sapiens, read-out: Log TGI (converted); in short: as §1
A498 = test: Tested in vitro for cytotoxicity in A498 cell line of Renal cancer; details: Homo sapiens, read-out: Log TGI (converted); in short: as §1
UO-31 = test: Tested in vitro for cytotoxicity in UO-31 cell line of Renal cancer; details: Homo sapiens, read-out: Log TGI (converted); in short: as §2
Malme-3M [4] = test: Tested in vitro for cytotoxicity in MALME-3M; details: Homo sapiens; in short: as §1
UACC-62 = test: Tested in vitro for cytotoxicity in UACC-62 cell line of Melanoma; details: Homo sapiens, read-out: Log TGI (converted); in short: as §2
HOP-18 = test: Tested in vitro for cytotoxicity in HOP-18 cell line of Non-Small Cell Lung Cancer; details: Homo sapiens, read-out: Log TGI (converted); in short: as §1
HT-29 = test: Tested in vitro for cytotoxicity in HT-29 cell line of Colon Cancer; details: Homo sapiens, read-out: Log TGI (converted); in short: as §1
LXFL 529 = test: Tested in vitro for cytotoxicity in LXFL-529 cell line of Non-Small Cell Lung Cancer; details: Homo sapiens, read-out: Log TGI (converted); in short: as §1

## COc1ccc2[nH]c3c(C)c4c(c(C)c3c2c1)CN(C)C=C4
HOP-92
  TGI: 25.1 µM
SW-620
  TGI: 15.8 µM
NCI-H522
  TGI: 5.01 µM
DMS-273
  TGI: 12.6 µM
OVCAR-8
  TGI: 15.8 µM
HL-60
  TGI: 63.1 µM
CCRF-CEM
  GI50: 2.64 µM
SF-268 [1]
  GI50: 0.186 µM
U-251
  TGI: 1 µM
SN12C
  TGI: 0.794 µM
OVCAR-5
  TGI: 31.6 µM
SR
  TGI: 63.1 µM
SNB-78
  TGI: 5.01 µM
SF-268 [2]
  TGI: 0.631 µM
SK-MEL-28
  TGI: 12.6 µM
Malme-3M [3]
  TGI: 5.01 µM
IGROV-1
  GI50: 1.68 µM
NCI-H322M
  TGI: 15.8 µM
TK-10
  TGI: 50.1 µM
RXF 393
  TGI: 31.6 µM
SNB-75
  TGI: 0.794 µM
NCI-H460
  TGI: 10 µM
NCI-H226
  TGI: 0.794 µM
LOX IMVI
  TGI: 25.1 µM
A498
  TGI: 63.1 µM
UO-31
  TGI: > 100 µM
Malme-3M [4]
  GI50: 1.44 µM
UACC-62
  TGI: 20 µM
HOP-18
  TGI: 39.8 µM
HT-29
  TGI: 25.1 µM
LXFL 529
  TGI: 5.01 µM
